Source: the RNAGym collection of RNA variant scans (doi:10.1126/science.aae0568)
Variants at the floor of the assay were thinned out.

B1: tRNA (parent)
chain: GUUCCGUUGGCGUAAUGGUAACGCGUCUCCCUCCUAAGGAGAAGACUGCGGGUUCGAGUCCCGUACGGAACG

Variants of: B1
Assay: yeast fitness relative to wild type (ratio to wild type); higher = fitter; tRNA-Arg(CCU), competitive growth, 37 C, YPD
How it was run: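 Genotype frequency changes were the basis for Darwinian fitness relative to wild type. The frequencies came from 100-nucleotide paired-end sequencing of gene amplicons from the start population and each end population of pooled yeast strains with tRNA-Arg(CCU) gene variants at the native locus. Competition ran in YPD at 37°C for 24 hours in six replicates, genotypes needed ≥ 100 starting reads, and estimates < 0.5 were set to 0.5.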

Variant | yeast fitness
C5U U13C C24G U26C A36C C55G A57U C62U | ≤ 0.5
U32C U47C | 0.974
C30A A43U A65U | 0.608
U26A G68C | 0.82
A36C C62A G67A A70G | ≤ 0.5
U19C A43U | 1.03
G17C C31U A37U G41A G48A | ≤ 0.5
A37G G63C | 0.66
C4G C11G C29A C30U | ≤ 0.5
U2A A36C A45C C55G C62A G68A | ≤ 0.5
C11A G12A A20C C29U | ≤ 0.5
C60U C62U | 0.659
G9A C11G A36U | ≤ 0.5
G9A C31U A40C | 1.04
U13C C30U A40G C55A G63C A65C | ≤ 0.5
G10C U13C G18C C27U C33G A37G C55U U64A G68C A70U | ≤ 0.5
C27U C29U | 0.792
A69C A70C | 0.982
U3C A21G G44C G63C | ≤ 0.5
C5U A37U A57U A69C | ≤ 0.5
C4A A15G U32C U35C G67C A69U | ≤ 0.5

Variant | yeast fitness
A43C G50A | 0.803
C11U A65G A70U | 0.606
C27G C46U G51A | 0.633
A20U A57U A65C A70G | ≤ 0.5
A20G A21U A36G A40C C55U | ≤ 0.5
U7A G9C G17C G48A C60U | ≤ 0.5
C29G A40C | 0.685
C5U A40C U47C A65U | ≤ 0.5
A37C C55U G63A G67C | 0.617
C27U C55A | 0.583
G12C A14C U26C A40U G41A A42C | ≤ 0.5
C4A G48A A65C | 0.618
G9A C29G A45U C46G G48A G56C | ≤ 0.5
C61A G68U | 0.534
U32C C62G | 0.796
C5U G17C C46A | 0.556
C31A G52C | ≤ 0.5
C24G U28G A45C U47C U64A | 0.6
G9A U16G | 0.799
A15C G48C | 0.69
C5U G9C C11G C24A U26G G68A A69C | ≤ 0.5

Variant | yeast fitness
C27A C46U G52A | 0.644
A36U C46G C62A A69C | 0.562
A36C A37C | 0.54
C4G U7G C31U A65U | ≤ 0.5
U16A C34A C60A | 0.574
U8C C24G G38C | ≤ 0.5
G9A C11G U19C G56A C60G | 0.566
C5G U13C C34A A57U | ≤ 0.5
G6A A21C C34U C49U C55G C62U | ≤ 0.5
G12A G58A | 0.924
G10C U32A A43C C49A | ≤ 0.5
C22A A42U G50C A57G | ≤ 0.5
C27A U35C A57C | 0.619
U53A A57U A65U | 0.725
C11U A20G A37G U54A U59G | ≤ 0.5
U8A C24U A40U A42C A65C A69C | ≤ 0.5
U7C U54C | 0.821
C24A C31U G38A G58C | ≤ 0.5
U32C G38C G41C A65G | ≤ 0.5
C11U A65U C66A | ≤ 0.5
C4G C22U C46G G63A | ≤ 0.5

Variant | yeast fitness
C11G G39C U47C | ≤ 0.5
C11G A14G C27A G38A A65C | ≤ 0.5
A14G C34G A43C A65G | 0.558
G9C C31U A65U | ≤ 0.5
U16G G44C G68A A69U | 0.609
C27U C29G A57C C61A | ≤ 0.5
G17A C34A A70C | 0.631
G41C A43U | 0.957
U2G C5G A21C A43U G50A G52U A69C | ≤ 0.5
G18C A20U C34U A40C C49U U64C C66U | 0.549
C22A U28G C49A C61A | ≤ 0.5
C4U G48C | 0.951
U2G U19C G48C G52C C62G | ≤ 0.5
G10A U16G | 0.611
U19C C22G C24A G39C A45C | 0.916
G10C A14C A15G U64G | ≤ 0.5
C24U C61G | 0.598
U7A C27A C29G C30G G51A | 0.535
C33G C49A | 0.628
G12A C22U C30G C31A G39C A57G | ≤ 0.5
G23C C27G C31A A45U G67A | ≤ 0.5
